Active and inactive are the calls of the source. The rule behind the calls is not given here.
Experiments:
[1] = molecular target: Ephrin type-A receptor 2 (Homo sapiens, UniProt P29317); test: Inhibition of EphA2 (unknown origin) in presence of [gamma-33P]ATP
[2] = molecular target: Casein kinase 2 (Homo sapiens, UniProt P67870+P68400+P19784+Q8NEV1); test: Inhibition of CK2 (unknown origin) at 10 micromol/L in presence of [gamma-33P]ATP relative to control; assay type: protein assay; conditions: dose 10.0 µmol/L
[3] = molecular target: Tyrosine-protein kinase Fes/Fps (Homo sapiens) (UniProt P07332); test: Inhibition of N-terminal His6-tagged recombinant full length human Fes expressed in baculovirus infected Sf21 cells assessed as residual activity at 0.1 uM relative to control
[4] = molecular target: Inhibitor of nuclear factor kappa-B kinase subunit beta (Homo sapiens) (UniProt O14920); test: Inhibition of N-terminal His6 tagged recombinant full-length human IKKbeta expressed in baculovirus infected Sf21 cells assessed as residual activity at 0.1 uM relative to control
[5] = molecular target: SRSF protein kinase 3 (Homo sapiens) (UniProt Q9UPE1); test: Inhibition of N-terminal 6His-tagged recombinant human full-length MSSK1 expressed in baculovirus infected Sf21 cells assessed as residual activity at 0.1 uM relative to control
[6] = molecular target: Serine/threonine-protein kinase Nek3 (Homo sapiens) (UniProt P51956); test: Inhibition of N-terminal 6His-tagged recombinant full length human NEK3 expressed in baculovirus infected Sf21 cells assessed as residual activity at 0.1 uM relative to control
[7] = molecular target: PAS domain-containing serine/threonine-protein kinase (Homo sapiens) (UniProt Q96RG2); test: Inhibition of human PASK assessed as residual activity at 0.1 uM relative to control
[8] = molecular target: Mitogen-activated protein kinase 13 (Homo sapiens) (UniProt O15264); test: Inhibition of recombinant GST-tagged fusion protein fused to full length human SAPK4 expressed in E. coli assessed as residual activity at 0.1 uM relative to control
[9] = molecular target: Angiopoietin-1 receptor (Homo sapiens) (UniProt Q02763); test: Inhibition of N-terminal His6-tagged recombinant human Tie2 (771 to end residues) expressed in baculovirus infected Sf21 cells assessed as residual activity at 0.1 uM relative to control
[10] = molecular target: BDNF/NT-3 growth factors receptor (Homo sapiens) (UniProt Q16620); test: Inhibition of N-terminal His6 tagged recombinant human TrkB (455 to end residues) expressed in baculovirus infected Sf21 cells assessed as residual activity at 0.1 uM relative to control
[11] = molecular target: Tyrosine-protein kinase Fgr (Homo sapiens) (UniProt P09769); test: Inhibition of N-terminal His6-tagged recombinant human Fgr (2 to end residues) expressed in baculovirus infected Sf21 cells assessed as residual activity at 1 uM relative to control
[12] = molecular target: Homeodomain-interacting protein kinase 2 (Homo sapiens) (UniProt Q9H2X6); test: Inhibition of N-terminal His6-tagged recombinant human HIPK2 (165 to 564 residues) expressed in baculovirus infected Sf21 cells assessed as residual activity at 1 uM relative to control
[13] = molecular target: Tyrosine-protein kinase Lyn (Mus musculus) (UniProt P25911); test: Inhibition of N-terminal his6-tagged recombinant full-length mouse Lyn expressed in baculovirus infected Sf21 cells assessed as residual activity at 1 uM relative to control
[14] = molecular target: MAP kinase-activated protein kinase 5 (Homo sapiens) (UniProt Q8IW41); test: Inhibition of N-terminal His6-tagged recombinant human full-length PRAK expressed in baculovirus infected Sf21 cells assessed as residual activity at 1 uM relative to control
[15] = molecular target: Mitogen-activated protein kinase 12 (Homo sapiens) (UniProt P53778); test: Inhibition of recombinant GST fusion protein corresponding to full-length human SAPK3 expressed in E. coli assessed as residual activity at 1 uM relative to control
[16] = tested on: CAL-51; test: Antiproliferative activity against human CAL-51 cells assessed as inhibition of cell growth incubated for 72 hrs by cell-titer glo assay; assay type: functional, cell-based; conditions: CAL-51, 72 h
Method in brief: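 Cells seeded 10,000–30,000/cm² (adherent) or 100,000/mL (suspension) in medium with 10% fetal calf serum; after 24 h treated in duplicate with serial dilutions for 72 h. Viable cells read by CellTiter-Glo luminescence; IC50 from sigmoidal fit; at least two independent experiments.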

[17] = tested on: HCC1395; test: Antiproliferative activity against human HCC1395 cells assessed as inhibition of cell growth incubated for 72 hrs by cell-titer glo assay; assay type: functional, cell-based; conditions: HCC1395, 72 h
Method in brief: (§1)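 Cells seeded at 10,000–30,000/cm² (adherent) or 100,000/mL (nonadherent) in medium with 10% fetal calf serum; after 24 h, treated in duplicate with serial dilutions for 72 h. Viable cell number read by CellTiter-Glo luminescence; IC50 from sigmoidal fit; at least two independent experiments.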

[18] = tested on: JIMT-1; test: Antiproliferative activity against human JIMT-1 cells assessed as inhibition of cell growth incubated for 72 hrs by cell-titer glo assay; assay type: functional, cell-based; conditions: JIMT-1, 72 h; method in brief: as §1
[19] = tested on: NCI-H1299; test: Antiproliferative activity against human NCI-H1299 cells assessed as inhibition of cell growth incubated for 72 hrs by cell-titer glo assay; assay type: functional, cell-based; conditions: NCI-H1299, 72 h
Method in brief: (§2)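 Cells from ATCC or ECACC, kept in supplier-recommended medium with 1% penicillin-streptomycin at 37°C, 5% CO₂. Seeded at 10,000–30,000/cm² (adherent) or 100,000/mL (nonadherent) in medium with 10% fetal calf serum. Dosed after 24 h in duplicate with serial dilutions. Viable cells read by CellTiter-Glo 72 h later. IC50 from sigmoidal fit. At least two independent experiments.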

[20] = Antiproliferative activity against human LUDLU-1 cells assessed as inhibition of cell growth incubated for 72 hrs by cell-titer glo assay; assay type: functional, cell-based; conditions: LUDLU-1, 72 h; method in brief: as §1
[21] = tested on: PC-3; test: Antiproliferative activity against human PC-3 cells assessed as inhibition of cell growth incubated for 72 hrs by cell-titer glo assay; assay type: functional, cell-based; conditions: PC-3, 72 h; method in brief: as §2
[22] = Antiproliferative activity against human PL-21 cells assessed as inhibition of cell growth incubated for 72 hrs by cell-titer glo assay; assay type: functional, cell-based; conditions: PL-21, 72 h; method in brief: as §2
[23] = tested on: K562; test: Antiproliferative activity against human K562 cells assessed as inhibition of cell growth incubated for 72 hrs by cell-titer glo assay; assay type: functional, cell-based; conditions: K562, 72 h; method in brief: as §1
[24] = Clearance in male cynomolgus monkey at 5 mg/kg, iv by LC-MS analysis; assay type: ADME, organism-based, Macaca fascicularis; conditions: in vivo
[25] = AUC in nu/nu mouse at 10 mg/kg, iv by LC-MS analysis; assay type: ADME, organism-based; conditions: in vivo
[26] = tested on: COLO 205; test: Antitumor activity against human COLO 205 cells xenografted in nu/nu mouse assessed as tumor growth inhibition at 60 mg/kg, po administered for 10 days; assay type: functional, organism-based; conditions: time 10.0 day
[27] = tested on: A2780; test: In vivo inhibition of PLK1 in human A2780 cells xenografted in nu/nu mouse assessed as decreased TCTP phosphorylation on Ser46 at 60 mg/kg, po administered for 2 hrs by Western blotting analysis; assay type: functional, organism-based

Chain of Ephrin type-A receptor 2 (P29317 whole entry): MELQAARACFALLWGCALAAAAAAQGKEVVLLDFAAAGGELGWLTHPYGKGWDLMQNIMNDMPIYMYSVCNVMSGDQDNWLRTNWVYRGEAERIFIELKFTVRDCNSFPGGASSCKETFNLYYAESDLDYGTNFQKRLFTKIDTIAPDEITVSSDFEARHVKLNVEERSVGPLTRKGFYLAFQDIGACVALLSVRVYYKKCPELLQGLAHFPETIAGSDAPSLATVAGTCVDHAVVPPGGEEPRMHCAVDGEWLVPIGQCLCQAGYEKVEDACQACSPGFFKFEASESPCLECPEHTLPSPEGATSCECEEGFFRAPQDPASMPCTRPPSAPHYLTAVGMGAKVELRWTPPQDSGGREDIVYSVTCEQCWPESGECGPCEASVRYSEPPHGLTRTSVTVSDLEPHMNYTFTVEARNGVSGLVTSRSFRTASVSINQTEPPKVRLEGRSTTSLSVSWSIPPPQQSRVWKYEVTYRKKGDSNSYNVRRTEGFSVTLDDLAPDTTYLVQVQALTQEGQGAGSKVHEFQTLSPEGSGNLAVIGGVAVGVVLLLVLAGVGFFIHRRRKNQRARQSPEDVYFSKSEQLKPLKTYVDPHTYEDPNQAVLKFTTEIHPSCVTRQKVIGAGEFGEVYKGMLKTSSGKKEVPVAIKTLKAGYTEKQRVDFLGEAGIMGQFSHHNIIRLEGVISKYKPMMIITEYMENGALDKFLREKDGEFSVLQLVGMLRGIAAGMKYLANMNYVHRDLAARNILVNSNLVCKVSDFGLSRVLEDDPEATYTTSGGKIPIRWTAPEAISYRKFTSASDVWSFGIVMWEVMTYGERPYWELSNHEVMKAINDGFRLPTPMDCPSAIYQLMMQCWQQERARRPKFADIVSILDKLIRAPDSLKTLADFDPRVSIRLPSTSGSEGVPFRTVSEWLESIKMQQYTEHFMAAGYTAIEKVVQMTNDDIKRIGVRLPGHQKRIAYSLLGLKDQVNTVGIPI
Chain of Mitogen-activated protein kinase 12 (Homo sapiens) (P53778 whole entry, the tested form may be a part): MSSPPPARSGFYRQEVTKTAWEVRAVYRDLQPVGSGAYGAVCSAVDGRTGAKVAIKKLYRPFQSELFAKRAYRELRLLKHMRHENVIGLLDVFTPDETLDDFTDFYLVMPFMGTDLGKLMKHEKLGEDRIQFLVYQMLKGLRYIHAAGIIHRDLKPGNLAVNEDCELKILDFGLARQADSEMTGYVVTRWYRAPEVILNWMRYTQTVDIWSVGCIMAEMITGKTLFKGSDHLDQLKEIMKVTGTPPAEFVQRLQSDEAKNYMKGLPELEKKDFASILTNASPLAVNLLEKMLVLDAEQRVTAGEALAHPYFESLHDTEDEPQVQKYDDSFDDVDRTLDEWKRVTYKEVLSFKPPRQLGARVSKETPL
Chain of Tyrosine-protein kinase Lyn (Mus musculus) (P25911 whole entry): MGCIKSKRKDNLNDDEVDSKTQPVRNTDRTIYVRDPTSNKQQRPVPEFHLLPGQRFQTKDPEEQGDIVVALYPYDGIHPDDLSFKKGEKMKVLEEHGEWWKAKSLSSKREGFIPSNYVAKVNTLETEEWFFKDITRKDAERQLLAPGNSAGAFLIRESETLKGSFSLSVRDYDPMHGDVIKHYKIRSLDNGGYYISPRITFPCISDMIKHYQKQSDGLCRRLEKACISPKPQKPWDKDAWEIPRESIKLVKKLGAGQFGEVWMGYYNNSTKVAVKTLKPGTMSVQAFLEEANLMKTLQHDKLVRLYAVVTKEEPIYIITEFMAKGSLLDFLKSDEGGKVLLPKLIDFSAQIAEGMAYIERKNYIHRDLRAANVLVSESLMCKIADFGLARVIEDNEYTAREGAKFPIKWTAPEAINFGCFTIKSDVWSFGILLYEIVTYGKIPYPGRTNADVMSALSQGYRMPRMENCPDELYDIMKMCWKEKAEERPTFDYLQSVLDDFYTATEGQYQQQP
Chain of BDNF/NT-3 growth factors receptor (Homo sapiens) (Q16620 32-822 limits assumed): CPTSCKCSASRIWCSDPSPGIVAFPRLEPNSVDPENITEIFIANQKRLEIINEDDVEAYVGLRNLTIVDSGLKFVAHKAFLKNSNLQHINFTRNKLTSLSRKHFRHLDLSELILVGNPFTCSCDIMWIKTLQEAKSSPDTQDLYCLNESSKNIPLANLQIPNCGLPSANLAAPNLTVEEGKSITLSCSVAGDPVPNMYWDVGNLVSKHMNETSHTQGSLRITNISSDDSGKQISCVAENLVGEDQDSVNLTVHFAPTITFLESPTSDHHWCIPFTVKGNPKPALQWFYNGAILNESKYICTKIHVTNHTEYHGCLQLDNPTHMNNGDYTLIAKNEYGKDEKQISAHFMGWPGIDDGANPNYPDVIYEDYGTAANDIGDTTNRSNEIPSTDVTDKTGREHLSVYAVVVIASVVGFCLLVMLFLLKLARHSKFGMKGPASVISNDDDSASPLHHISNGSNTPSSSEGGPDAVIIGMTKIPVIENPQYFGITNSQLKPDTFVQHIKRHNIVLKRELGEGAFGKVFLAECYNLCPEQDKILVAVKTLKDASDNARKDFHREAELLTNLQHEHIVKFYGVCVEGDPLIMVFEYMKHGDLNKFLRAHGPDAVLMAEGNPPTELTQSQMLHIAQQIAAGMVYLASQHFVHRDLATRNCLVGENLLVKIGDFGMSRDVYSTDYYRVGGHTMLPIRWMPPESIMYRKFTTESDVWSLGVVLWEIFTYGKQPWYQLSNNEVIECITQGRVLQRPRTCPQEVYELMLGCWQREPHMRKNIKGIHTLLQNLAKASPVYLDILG
Chain of MAP kinase-activated protein kinase 5 (Homo sapiens) (Q8IW41 whole entry, the tested form may be a part): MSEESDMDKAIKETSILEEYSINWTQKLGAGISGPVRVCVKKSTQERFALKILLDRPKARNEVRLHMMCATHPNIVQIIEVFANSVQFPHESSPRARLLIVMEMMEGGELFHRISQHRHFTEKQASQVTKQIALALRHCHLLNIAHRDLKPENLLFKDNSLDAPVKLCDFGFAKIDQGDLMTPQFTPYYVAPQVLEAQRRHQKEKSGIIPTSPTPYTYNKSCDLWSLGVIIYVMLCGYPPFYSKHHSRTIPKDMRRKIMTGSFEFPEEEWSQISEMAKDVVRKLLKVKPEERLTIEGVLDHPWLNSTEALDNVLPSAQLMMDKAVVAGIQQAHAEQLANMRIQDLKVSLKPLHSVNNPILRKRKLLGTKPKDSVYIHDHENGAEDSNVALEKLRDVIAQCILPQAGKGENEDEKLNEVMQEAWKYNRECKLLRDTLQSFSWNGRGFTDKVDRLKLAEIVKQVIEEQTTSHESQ
Chain of PAS domain-containing serine/threonine-protein kinase (Homo sapiens) (Q96RG2 whole entry, the tested form may be a part): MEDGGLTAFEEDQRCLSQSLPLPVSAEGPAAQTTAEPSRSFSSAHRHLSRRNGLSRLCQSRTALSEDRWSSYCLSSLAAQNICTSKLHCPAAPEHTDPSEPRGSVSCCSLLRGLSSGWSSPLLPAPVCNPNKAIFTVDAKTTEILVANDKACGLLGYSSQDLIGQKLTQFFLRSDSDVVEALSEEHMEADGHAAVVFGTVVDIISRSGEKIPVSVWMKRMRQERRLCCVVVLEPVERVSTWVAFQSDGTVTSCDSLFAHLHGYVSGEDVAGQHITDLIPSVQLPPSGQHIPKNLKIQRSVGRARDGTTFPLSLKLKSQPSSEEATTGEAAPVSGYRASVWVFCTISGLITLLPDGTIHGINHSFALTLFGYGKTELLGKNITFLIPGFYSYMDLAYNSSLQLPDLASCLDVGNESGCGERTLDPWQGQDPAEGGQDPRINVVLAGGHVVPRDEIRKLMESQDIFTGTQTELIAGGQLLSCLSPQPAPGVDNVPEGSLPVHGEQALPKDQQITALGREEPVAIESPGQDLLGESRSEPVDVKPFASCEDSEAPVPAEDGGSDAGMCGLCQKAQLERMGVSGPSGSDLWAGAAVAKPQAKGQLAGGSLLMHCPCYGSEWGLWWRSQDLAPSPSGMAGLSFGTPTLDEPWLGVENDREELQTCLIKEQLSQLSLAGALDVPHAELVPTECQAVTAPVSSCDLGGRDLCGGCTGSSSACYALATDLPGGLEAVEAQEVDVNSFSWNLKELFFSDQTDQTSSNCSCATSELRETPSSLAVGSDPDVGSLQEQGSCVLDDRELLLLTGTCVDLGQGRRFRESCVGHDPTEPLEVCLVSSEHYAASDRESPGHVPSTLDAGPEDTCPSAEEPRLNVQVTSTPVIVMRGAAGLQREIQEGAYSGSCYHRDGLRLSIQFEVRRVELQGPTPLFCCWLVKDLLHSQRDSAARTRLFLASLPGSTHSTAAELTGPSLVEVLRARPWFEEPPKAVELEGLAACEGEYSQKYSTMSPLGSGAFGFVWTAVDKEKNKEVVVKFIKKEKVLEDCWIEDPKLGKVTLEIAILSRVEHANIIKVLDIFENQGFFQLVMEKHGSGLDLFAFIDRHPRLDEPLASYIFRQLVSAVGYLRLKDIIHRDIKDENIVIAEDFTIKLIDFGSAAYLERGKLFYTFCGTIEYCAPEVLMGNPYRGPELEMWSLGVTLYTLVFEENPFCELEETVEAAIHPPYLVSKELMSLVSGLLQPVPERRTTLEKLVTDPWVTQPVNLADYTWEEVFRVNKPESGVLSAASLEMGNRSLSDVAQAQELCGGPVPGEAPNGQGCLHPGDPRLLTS
Chain of Serine/threonine-protein kinase Nek3 (Homo sapiens) (P51956 whole entry, the tested form may be a part): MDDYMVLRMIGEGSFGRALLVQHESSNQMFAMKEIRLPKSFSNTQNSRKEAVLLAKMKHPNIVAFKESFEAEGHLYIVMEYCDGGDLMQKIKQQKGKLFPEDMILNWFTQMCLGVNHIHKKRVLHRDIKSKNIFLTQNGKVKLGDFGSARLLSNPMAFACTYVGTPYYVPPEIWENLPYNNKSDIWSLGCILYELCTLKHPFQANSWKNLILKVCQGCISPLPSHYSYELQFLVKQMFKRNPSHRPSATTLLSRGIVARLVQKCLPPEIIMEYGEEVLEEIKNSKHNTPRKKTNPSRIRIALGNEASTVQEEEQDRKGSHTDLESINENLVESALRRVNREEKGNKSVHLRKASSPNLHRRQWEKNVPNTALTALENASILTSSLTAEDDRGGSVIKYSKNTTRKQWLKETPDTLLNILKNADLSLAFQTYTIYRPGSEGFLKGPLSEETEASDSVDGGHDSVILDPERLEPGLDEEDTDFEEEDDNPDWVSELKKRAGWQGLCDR

Work on `CN1CCN(c2ccc(OC(F)(F)F)c(Nc3ncc4c(n3)-c3c(c(C(N)=O)nn3CCO)CC4)c2)CC1` [ONVANSERTIB] yielded an IC50 [1] of over 10 µM, an inhibition [2] of 89.7% and an Activity [3] of 73%. The Activity [4] was 122%, the Activity [5] was 87% and the Activity [6] was 127%. The Activity [7] was 127%, the Activity [8] was 113% and the Activity [9] was 113%. For the same molecule, the Activity [10] was 145%, the Activity [11] was 85% and the Activity [12] was 96%. It also gave an Activity [13] of 129%, an Activity [14] of 77% and an Activity [15] of 113%. It also gave an IC50 [16] of 0.019 µM, an IC50 [17] of 0.049 µM and an IC50 [18] of 0.105 µM. It also gave an IC50 [19] of 0.347 µM, an IC50 [20] of 0.032 µM and an IC50 [21] of 0.152 µM. The IC50 [22] was 0.022 µM, the IC50 [23] was 0.087 µM and the clearance [24] was 11.2 mL/min/kg. The AUC [25] was 8.6 µM·h, the TGI [26] was “Active” and the inhibition [27] was “Active”.

Source: ChEMBL document CHEMBL5678806, “NMS-P937, an orally available, specific small-molecule polo-like kinase 1 inhibitor with antitumor activity in solid and hematologic malignancies” (Mol Cancer Ther, 2012)
